Converted amounts (≈) assume the structure as drawn. The source made the active and inactive calls. No cut-off for these calls is given here.
Key:
Rattus norvegicus = assay: Antiinflammatory activity rat assessed as reduction of carrageenan-induced paw oedema at 100 mg/kg, po administered 30 mins before carrageenan challenge measured after 60 to 180 mins; format: functional, organism-based; design: dose 100 mg/kg
Procedure, shortened: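 Rats randomly assigned, 100 mg/kg orally as suspension in 1% carboxymethyl cellulose, 30 min before carrageenan injected into right hind paw. Paw thickness measured with vernier callipers at 60, 120 and 180 min. Diclofenac reference; mean ± SEM, n = 6, vs vehicle control.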

Mus musculus [1] = assay: Analgesic activity Wistar albino mouse assessed as tail withdrawal latency time at 100 mg/kg, po administered by intragastric tube after 60 mins (reference value: 1.363 +/- 0.1297 sec); format: functional
Mus musculus [2] = assay: Analgesic activity Wistar albino mouse assessed as tail withdrawal latency time at 100 mg/kg, po administered by intragastric tube after 120 mins (reference value: 1.363 +/- 0.1297 sec); format: functional
Mus musculus [3] = assay: Analgesic activity Wistar albino mouse assessed as tail withdrawal latency time at 100 mg/kg, po administered by intragastric tube after 180 mins (reference value: 1.363 +/- 0.1297 sec); format: functional
Staphylococcus aureus [4] = assay: Antibacterial activity against Staphylococcus aureus ATTC 25923 after 16 to 18 hrs by serial dilution method; format: functional
Procedure, shortened: (§1)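 Serial drug dilutions in Mueller-Hinton broth adjusted to pH 5.0 with phosphate buffer, inoculated with standardized bacterial suspension, incubated 16–18 h at 37 °C; MIC taken as lowest concentration without conspicuous growth.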

Staphylococcus aureus [5] = assay: Antibacterial activity against Staphylococcus aureus ATTC 25923 at MIC after 3 to 4 days by disc diffusion method; format: functional
Procedure, shortened: (§2)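 Agar well diffusion: seeded agar plates dried 1 h at 37 °C, wells punched and filled with test compound at MIC level in DMSO; DMSO solvent control. Plates in triplicate, kept at 37 °C for 3–4 days; zone of inhibition read.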

Escherichia coli [6] = assay: Antibacterial activity against Escherichia coli ATTC 25922 after 16 to 18 hrs by serial dilution method; format: functional; procedure, shortened: as §1
Escherichia coli [7] = assay: Antibacterial activity against Escherichia coli ATTC 25922 at MIC after 3 to 4 days by disc diffusion method; format: functional; procedure, shortened: as §2
Pseudomonas aeruginosa [8] = assay: Antibacterial activity against Pseudomonas aeruginosa ATTC 27853 after 16 to 18 hrs by serial dilution method; format: functional; procedure, shortened: as §1
Pseudomonas aeruginosa [9] = assay: Antibacterial activity against Pseudomonas aeruginosa ATTC 27853 at MIC after 3 to 4 days by disc diffusion method; format: functional; procedure, shortened: as §2
Klebsiella pneumoniae [10] = assay: Antibacterial activity against recultured Klebsiella pneumoniae after 16 to 18 hrs by serial dilution method; format: functional; procedure, shortened: as §1
Klebsiella pneumoniae [11] = assay: Antibacterial activity against recultured Klebsiella pneumoniae at MIC after 3 to 4 days by disc diffusion method; format: functional; procedure, shortened: as §2
Talaromyces marneffei [12] = assay: Antifungal activity against recultured Penicillium marneffei by serial plate dilution method; format: functional
Talaromyces marneffei [13] = assay: Antifungal activity against recultured Penicillium marneffei at MIC after 3 to 4 days; format: functional
[14] = tested on: Trichophyton mentagrophytes; assay: Antifungal activity against recultured Trichophyton mentagrophytes by serial plate dilution method; format: functional
[15] = tested on: Trichophyton mentagrophytes; assay: Antifungal activity against recultured Trichophyton mentagrophytes at MIC after 3 to 4 days; format: functional
Aspergillus flavus [16] = assay: Antifungal activity against Aspergillus flavus NCIM 524 by serial plate dilution method; format: functional
Aspergillus flavus [17] = assay: Antifungal activity against Aspergillus flavus NCIM 524 at MIC after 3 to 4 days; format: functional
Aspergillus fumigatus [18] = assay: Antifungal activity against Aspergillus fumigatus NCIM 902 by serial plate dilution method; format: functional
Aspergillus fumigatus [19] = assay: Antifungal activity against Aspergillus fumigatus NCIM 902 at MIC after 3 to 4 days; format: functional

Compound	Activity (Rattus norvegicus)	Time (Mus musculus [1])	Time (Mus musculus [2])	Time (Mus musculus [3])	MIC (Staphylococcus aureus [4])	diameter of the inhibition zone (DIZ) (Staphylococcus aureus [5])	MIC (Escherichia coli [6])	diameter of the inhibition zone (DIZ) (Escherichia coli [7])	MIC (Pseudomonas aeruginosa [8])	diameter of the inhibition zone (DIZ) (Pseudomonas aeruginosa [9])	MIC (Klebsiella pneumoniae [10])	diameter of the inhibition zone (DIZ) (Klebsiella pneumoniae [11])	MIC (Talaromyces marneffei [12])	diameter of the inhibition zone (DIZ) (Talaromyces marneffei [13])	MIC [14]	diameter of the inhibition zone (DIZ) [15]	MIC (Aspergillus flavus [16])	diameter of the inhibition zone (DIZ) (Aspergillus flavus [17])	MIC (Aspergillus fumigatus [18])	diameter of the inhibition zone (DIZ) (Aspergillus fumigatus [19])
COc1ccc(Br)c(-c2nnc3sc(-c4ccc(C)cc4)nn23)c1	Active	2.384 s	2.681 s	2.47 s	15.8 µM (≈ 6.32 µg/mL)	16 mm	15.8 µM (≈ 6.32 µg/mL)	16 mm	31.1 µM (≈ 12.5 µg/mL)	11 mm	15.8 µM (≈ 6.32 µg/mL)	16 mm	31.1 µM (≈ 12.5 µg/mL)	11 mm	15.8 µM (≈ 6.32 µg/mL)	16 mm	31.1 µM (≈ 12.5 µg/mL)	11 mm	31.1 µM (≈ 12.5 µg/mL)	11 mm
COc1ccc(Br)c(-c2nnc3sc(-c4cc(C)cc(C)c4)nn23)c1		2.175 s	2.075 s	2.238 s	30.1 µM (≈ 12.5 µg/mL)	11 mm	15.1 µM (≈ 6.25 µg/mL)	16 mm	15.1 µM (≈ 6.25 µg/mL)	16 mm	15.1 µM (≈ 6.25 µg/mL)	16 mm	30.1 µM (≈ 12.5 µg/mL)	11 mm	15.1 µM (≈ 6.25 µg/mL)	16 mm	15.1 µM (≈ 6.25 µg/mL)	16 mm	15.1 µM (≈ 6.25 µg/mL)	16 mm
COc1ccc(Br)c(-c2nnc3n2NC(c2ccccc2)S3)c1 (centres undefined)		3.181 s	3.46 s	3.391 s	32.1 µM (≈ 12.5 µg/mL)	11 mm	16.1 µM (≈ 6.25 µg/mL)	16 mm	32.1 µM (≈ 12.5 µg/mL)	11 mm	32.1 µM (≈ 12.5 µg/mL)	11 mm	6.25 µM (≈ 2.43 µg/mL)	16 mm	12.5 µM (≈ 4.87 µg/mL)	11 mm	12.5 µM (≈ 4.87 µg/mL)	11 mm	6.25 µM (≈ 2.43 µg/mL)	16 mm
COc1ccc(Br)c(-c2nnc3sc(-c4ccc(I)cc4I)nn23)c1		2.038 s	2.088 s	2.225 s	19.6 µM (≈ 12.5 µg/mL)	11 mm	19.6 µM (≈ 12.5 µg/mL)	11 mm	19.6 µM (≈ 12.5 µg/mL)	11 mm	19.6 µM (≈ 12.5 µg/mL)	11 mm	19.6 µM (≈ 12.5 µg/mL)	11 mm	19.6 µM (≈ 12.5 µg/mL)	11 mm	19.6 µM (≈ 12.5 µg/mL)	11 mm	19.6 µM (≈ 12.5 µg/mL)	11 mm
COc1ccc(C2Nn3c(nnc3-c3cc(OC)ccc3Br)S2)c(OC)c1 (centres undefined)	Active	2.39 s	2.642 s	2.492 s	27.8 µM (≈ 12.5 µg/mL)	11 mm	13.9 µM (≈ 6.25 µg/mL)	16 mm	13.9 µM (≈ 6.25 µg/mL)	16 mm	13.9 µM (≈ 6.25 µg/mL)	16 mm	13.9 µM (≈ 6.25 µg/mL)	16 mm	27.8 µM (≈ 12.5 µg/mL)	11 mm	27.8 µM (≈ 12.5 µg/mL)	11 mm	27.8 µM (≈ 12.5 µg/mL)	11 mm
COc1ccc(Br)c(-c2nnc3n2NC(c2ccccc2OC)S3)c1 (centres undefined)	Active	2.387 s	2.652 s	2.501 s	29.8 µM (≈ 12.5 µg/mL)	11 mm	14.9 µM (≈ 6.25 µg/mL)	16 mm	29.8 µM (≈ 12.5 µg/mL)	11 mm	29.8 µM (≈ 12.5 µg/mL)	11 mm	29.9 µM (≈ 12.5 µg/mL)	11 mm	14.9 µM (≈ 6.25 µg/mL)	16 mm	14.9 µM (≈ 6.25 µg/mL)	16 mm	14.9 µM (≈ 6.25 µg/mL)	16 mm
COc1ccc(-c2nn3c(-c4cc(OC)ccc4Br)nnc3s2)cc1	Active	2.379 s	2.674 s	2.44 s	15 µM (≈ 6.25 µg/mL)	16 mm	15 µM (≈ 6.25 µg/mL)	16 mm	15 µM (≈ 6.25 µg/mL)	16 mm	15 µM (≈ 6.25 µg/mL)	16 mm	29.9 µM (≈ 12.5 µg/mL)	11 mm	15 µM (≈ 6.25 µg/mL)	16 mm	29.9 µM (≈ 12.5 µg/mL)	11 mm	15 µM (≈ 6.25 µg/mL)	16 mm
CC(C)=CCN1CC[C@]2(C)c3cc(O)ccc3C[C@H]1[C@H]2C [(+)-PENTAZOCINE]		7.075 s	6.863 s	7.025 s																
COc1ccc(Br)c(-c2nnc3n2NC(c2ccc(C)cc2)S3)c1 (centres undefined)	Active	2.403 s	2.643 s	2.438 s	31 µM (≈ 12.5 µg/mL)	11 mm	15.5 µM (≈ 6.25 µg/mL)	16 mm	15.5 µM (≈ 6.25 µg/mL)	16 mm	15.5 µM (≈ 6.25 µg/mL)	16 mm	31 µM (≈ 12.5 µg/mL)	11 mm	31 µM (≈ 12.5 µg/mL)	11 mm	15.5 µM (≈ 6.25 µg/mL)	16 mm	15.5 µM (≈ 6.25 µg/mL)	16 mm
COc1ccc(Br)c(-c2nnc3n2NC(c2ccc(-c4ccccc4)cc2)S3)c1 (centres undefined)		2.102 s	2.067 s	2.455 s	26.9 µM (≈ 12.5 µg/mL)	11 mm	26.9 µM (≈ 12.5 µg/mL)	11 mm	26.9 µM (≈ 12.5 µg/mL)	11 mm	13.4 µM (≈ 6.25 µg/mL)	16 mm	26.9 µM (≈ 12.5 µg/mL)	11 mm	26.9 µM (≈ 12.5 µg/mL)	11 mm	13.4 µM (≈ 6.25 µg/mL)	16 mm	26.9 µM (≈ 12.5 µg/mL)	11 mm
CC1(C)S[C@@H]2[C@H](NC(=O)[C@H](N)c3ccccc3)C(=O)N2[C@H]1C(=O)O [AMPICILLIN]					4.46 µM (≈ 1.56 µg/mL)	22 mm	17.9 µM (≈ 6.25 µg/mL)	30 mm	17.9 µM (≈ 6.25 µg/mL)	25 mm	17.9 µM (≈ 6.25 µg/mL)	23 mm								
CCC(C)n1ncn(-c2ccc(N3CCN(c4ccc(OCC5COC(Cn6cncn6)(c6ccc(Cl)cc6Cl)O5)cc4)CC3)cc2)c1=O (centres undefined) [ITRACONAZOLE]													2.21 µM (≈ 1.56 µg/mL)	22 mm	8.86 µM (≈ 6.25 µg/mL)	30 mm	8.86 µM (≈ 6.25 µg/mL)	25 mm	8.86 µM (≈ 6.25 µg/mL)	23 mm
COc1ccc(Br)c(-c2nnc3sc(-c4ccccc4)nn23)c1		1.963 s	2.125 s	2.5 s	32.3 µM (≈ 12.5 µg/mL)	11 mm	32.3 µM (≈ 12.5 µg/mL)	11 mm	32.3 µM (≈ 12.5 µg/mL)	11 mm	32.3 µM (≈ 12.5 µg/mL)	11 mm	16.1 µM (≈ 6.25 µg/mL)	16 mm	32.3 µM (≈ 12.5 µg/mL)	11 mm	32.3 µM (≈ 12.5 µg/mL)	11 mm	32.3 µM (≈ 12.5 µg/mL)	11 mm

— ChEMBL document CHEMBL1955832, “Facile synthesis, characterization and pharmacological activities of 3,6-disubstituted 1,2,4-triazolo[3,4-b][1,3,4]thiadiazoles and 5,6-dihydro-3,6-disubstituted-1,2,4-triazolo[3,4-b][1,3,4]thiadiazoles” (2012)
